Results taken from ChEMBL document CHEMBL1134486, “Synthesis and biological evaluation of purine-containing butenolides” (J Med Chem, 2001).

Experiments:
[1] = compound: COC1=C(OC)/C(=C/Cn2cnc3c(N)ncnc32)OC1=O; assay: (§1) Rate of deamination in the presence of calf mucosal adenosine deaminase (ADA)
In short: (§2)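 Deamination rates followed with calf mucosal ADA (EC 3.5.4.4) in buffer solutions; Km and Vmax relative to adenosine as substrate; inhibition (Ki) assessed with adenosine as substrate.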

[2] = compound: COC1=C(OC)C(O)(CCn2cnc3c(N)ncnc32)OC1=O; assay: as §1; in short: as §2

B1: Adenosine deaminase (Bos taurus), P56658 (protein)
chain: MAQTPAFNKPKVELHVHLDGAIKPETILYYGRKRGIALPADTPEELQNIIGMDKPLSLPEFLAKFDYYMPAIAGCREAVKRIAYEFVEMKAKDGVVYVEVRYSPHLLANSKVEPIPWNQAEGDLTPDEVVSLVNQGLQEGERDFGVKVRSILCCMRHQPSWSSEVVELCKKYREQTVVAIDLAGDETIEGSSLFPGHVKAYAEAVKSGVHRTVHAGEVGSANVVKEAVDTLKTERLGHGYHTLEDATLYNRLRQENMHFEVCPWSSYLTGAWKPDTEHPVVRFKNDQVNYSLNTDDPLIFKSTLDTDYQMTKNEMGFTEEEFKRLNINAAKSSFLPEDEKKELLDLLYKAYGMPSPASAEQCL
In the case of B1, the Km [1] is reported as 266 µM and the Km [2] is reported as > 800 µM.
